Source: ChEMBL document CHEMBL3244303, “Synthesis of spiro[isobenzofuran-1(3H),4'-piperidines] as potential central nervous system agents. 5. Conformationally mobile analogues derived by furan ring opening” (J Med Chem, 1979)

Tested on: Mus musculus
Assay: Antidepressant activity in ip dosed CD1 mouse assessed as inhibition of tetrabenazine methanesulfonate-induced reserpine like behavior administered 30 mins before tetrabenazine methanesulfonate challenge measured after 30 mins
Format: functional
Summary of the method: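 Male CD-1 mice, groups of five, given test compound ip; tetrabenazine methanesulfonate 40 mg/kg ip 30 min later; after a further 30 min mice placed in individual containers and ptosis scored on a three-point scale (eyes closed = 2).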

Structure (SMILES)	ED50 [mg/kg]
Br.CN1CCC(c2ccccc2Cc2ccc(F)cc2)CC1	4.9
Br.COc1ccc(Cc2ccccc2C2CCN(C)CC2)cc1	> 20
CN1CCC(c2ccccc2Cc2ccc(O)cc2)CC1	> 20
Br.c1ccc(CCN2CCC(c3ccccc3Cc3ccccc3)CC2)cc1	10.8
Br.Fc1ccc(Cc2ccccc2C2CCNCC2)cc1	1.5
COc1ccc(Cc2ccccc2C2CCNCC2)cc1.Cl	7.1
Oc1ccc(Cc2ccccc2C2CCNCC2)cc1	1.2
ON1CCC(c2ccccc2Cc2ccccc2)CC1	7.3
O=C(Oc1ccccc1)N1CCC(c2ccccc2Cc2ccccc2)CC1	> 20
CN1CCC(O)(c2ccccc2Cc2ccccc2)CC1	18
CN1CCC(O)(c2cccc(Cc3ccccc3)c2)CC1	> 20
CN1CCC(O)(c2ccc(Cc3ccccc3)cc2)CC1	> 20
COc1ccc(Cc2ccccc2C2(O)CCN(C)CC2)cc1	> 20
Cl.OC1(c2ccccc2Cc2ccccc2)CCN(Cc2ccccc2)CC1	> 20
OC1(c2ccccc2Cc2ccccc2)CCN(CCc2ccccc2)CC1	> 20
CC(=O)OC1(c2ccccc2Cc2ccccc2)CCN(C)CC1.Cl	> 20
CC(=O)OC1(c2cccc(Cc3ccccc3)c2)CCN(C)CC1.Cl	> 20

Structure (SMILES)	ED50 [mg/kg]
CC(=O)OC1(c2ccccc2Cc2ccccc2)CCN(Cc2ccccc2)CC1.Cl	> 20
COC1(c2ccccc2Cc2ccccc2)CCN(C)CC1.Cl	> 20
COC1(c2ccccc2Cc2ccccc2)CCNCC1	7.8
Br.CN1CC=C(c2cccc(Cc3ccccc3)c2)CC1	> 20
Br.CN1CC=C(c2ccc(Cc3ccccc3)cc2)CC1	> 20
Br.COc1ccc(Cc2ccccc2C2=CCN(C)CC2)cc1	> 20
C1=C(c2ccccc2Cc2ccccc2)CCN(Cc2ccccc2)C1.Cl	> 20
C1=C(c2ccccc2Cc2ccccc2)CCN(CCc2ccccc2)C1	> 20
Cl.c1ccc(COC2(c3ccccc3)CCNCC2)cc1	10.1
Cl.c1ccc(COC2(c3ccccc3)CCN(CC3CC3)CC2)cc1	6.3
CCOC(=O)N1CCC(OCc2ccccc2)(c2ccccc2)CC1	> 20
CN1CCC(OCc2ccccc2)(c2ccccc2)CC1.Cl	6.2
c1ccc(CCN2CCC(OCc3ccccc3)(c3ccccc3)CC2)cc1	> 20
CN(C)CCC=C1c2ccccc2CCc2ccccc21 [AMITRIPTYLINE]	1.9
CNCCCN1c2ccccc2CCc2ccccc21 [DESIPRAMINE]	0.8
CN(C)CCCN1c2ccccc2CCc2ccccc21 [IMIPRAMINE]	1.3

Target: Transporter (Rattus norvegicus, UniProt Q63380)
Assay: Inhibition of NET-mediated norepinephrine uptake in rat brain synaptosomes
Format: subcellular

Transporter, sequence (Q63380 whole entry): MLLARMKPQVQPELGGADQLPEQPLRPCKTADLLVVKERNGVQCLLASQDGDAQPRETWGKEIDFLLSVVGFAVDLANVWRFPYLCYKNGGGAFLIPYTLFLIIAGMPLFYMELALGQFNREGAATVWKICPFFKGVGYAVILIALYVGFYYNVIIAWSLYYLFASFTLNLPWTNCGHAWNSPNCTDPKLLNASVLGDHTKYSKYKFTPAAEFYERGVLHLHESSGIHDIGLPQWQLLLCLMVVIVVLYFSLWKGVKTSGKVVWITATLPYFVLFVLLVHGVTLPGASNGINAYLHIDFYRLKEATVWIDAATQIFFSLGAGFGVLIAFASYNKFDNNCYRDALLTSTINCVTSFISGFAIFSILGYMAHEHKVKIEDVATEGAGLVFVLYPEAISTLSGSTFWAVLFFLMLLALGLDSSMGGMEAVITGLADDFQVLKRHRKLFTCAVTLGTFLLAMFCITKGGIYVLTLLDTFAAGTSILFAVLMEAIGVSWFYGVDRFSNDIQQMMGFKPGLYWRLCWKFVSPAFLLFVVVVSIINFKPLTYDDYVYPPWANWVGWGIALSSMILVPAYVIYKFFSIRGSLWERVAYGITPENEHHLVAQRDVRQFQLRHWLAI

IC50 [nM]	Structure (SMILES)
10	c1ccc(C2OC3(CCNCC3)c3ccccc32)cc1 (centres undefined)
